Experimental data taken from PMC9359741 (Clinical Cancer Research, 2022).
Values joined by “and” are separate entries in the source; they are usually repeats but may differ in a detail not shown here. Equal entries are not always repeated.

Tests used:
Type in all cases: in vivo, human
[1] = tested on: pancreatic ductal adenocarcinoma (PDA); experiment: Phase 2 efficacy
In short: (§1)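 Oral test compound 300 mg QD plus anti-PD-1 antibody 200 mg IV Q3W. PD-1/PD-L1 IR cohort: progression on anti-PD-1/PD-L1 (RECIST or irRC). prOVCA cohort: progression ≤6 months after ≥4 platinum cycles. PDA cohort: ≥1 prior systemic line. Investigator assessed best response per RECIST v1.1 and irRC. ORR used confirmed responses with Clopper–Pearson 95% CI; all dosed patients. Screening tissue was profiled for MSI/MMR, TMB and gene expression.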

CSF-1R = experiment: Phase 2 pharmacodynamic biomarkers; conditions: cycle 1 day 15 compared with cycle 1 day 1
In short: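 Blood was drawn for serum CSF-1 and CTX, plus serum osteoprotegerin and non-classical monocytes in Phase 2. Urine was collected for NTX. Samples were taken pre-dose on cycle 1 days 1, 8 and 15, on day 1 of later cycles and at discontinuation. Mean change on cycle 1 day 15 versus cycle 1 day 1 was summarized descriptively, with outliers excluded.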

[2] = tested on: platinum-resistant ovarian cancer (prOVCA); experiment: Phase 2 efficacy
In short: as §1

[3] = tested on: PD-1/PD-L1 inhibitor-refractory advanced solid tumors; experiment: Phase 2 efficacy; conditions: PD-1/PD-L1 IR
In short: as §1

[4] = Phase 1b plasma pharmacokinetics of ARRY-382 and metabolites; conditions: for RAUC (accumulation ratio), geometric mean (geometric %CV) / Ctrough, geometric mean (geometric %CV) / RCmax (accumulation ratio), geometric mean (geometric %CV) / AUC(0-t) / Cmax / Tmax: Phase 1b; for AUC / AUC(0-t) / Cmax / Tmax: human, plasma, oral; for AUC(0-t): AUClast; for AUC(0-t) / Cmax: geometric mean (geometric %CV); for Tmax: median (range)
In short: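 Blood was collected for plasma test compound and its N-oxide, N-desmethyl and sulfate metabolites. Trough samples were taken ≤120 min before the oral dose on cycle 1 day 15 and day 1 of cycles 3–6. Doses were 200–400 mg QD in Phase 1b and 300 mg QD in Phase 2. Non-compartmental parameters were estimated per patient in the PK set, reported as geometric mean (geometric %CV) and Tmax as median (range).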

[5] = Cycle 2 day 1, ARRY-382 200 mg, n = 4
[6] = Cycle 2 day 1, ARRY-382 300 mg, n = 4
[7] = Cycle 2 day 1, ARRY-382 400 mg, n = 3
[8] = 200 mg, Cycle 1 day 1, ARRY-382 200 mg, n = 6
[9] = 200 mg, Cycle 2 day 1, ARRY-382 200 mg, n = 4
[10] = 300 mg, Cycle 1 day 1, ARRY-382 300 mg, n = 6
[11] = 300 mg, Cycle 2 day 1, ARRY-382 300 mg, n = 4
[12] = 400 mg, Cycle 1 day 1, ARRY-382 400 mg, n = 7
[13] = 400 mg, Cycle 2 day 1, ARRY-382 400 mg, n = 3

Cc1cccc(Cn2nc(C3CC3)c3c(NC(=O)c4cnc5cc(OCCN6CCN(C)CC6)ccn45)cccc32)n1 [ARRY-382]
Median OS ([1]; PDA): 2.2 (95% CI, 1.5–4.9) months
Median PFS ([1]; PDA): 1.4 (95% CI, 0.9–2.8) months
Median irPFS per irRC ([1]; PDA): 1.3 (95% CI, 0.9–2.7) months
DOR of confirmed PR ([1]; PDA cohort, 1 patient (MSI-Stable, TMB-Low, PD-L1 negative)): 2.4 months
Best overall response: CR ([1]; PDA, N = 27): 0 (0.0) n (%)
Best overall response: NE ([1]; PDA, N = 27): 14 (51.9) n (%)
Best overall response: PD ([1]; PDA, N = 27): 7 (25.9%) n (%) and 7 (25.9) n (%)
Best overall response: PR ([1]; PDA, N = 27): 1 (3.7) n (%)
Best overall response: SD ([1]; PDA, N = 27): 5 (18.5) n (%)
Immune-related best overall response: CR ([1]; PDA, N = 27): 0 (0.0) n (%)
Immune-related best overall response: NE ([1]; PDA, N = 27): 19 (70.4) n (%)
Immune-related best overall response: PD ([1]; PDA, N = 27): 0 (0.0) n (%)
Immune-related best overall response: PR ([1]; PDA, N = 27): 1 (3.7) n (%)
Immune-related best overall response: SD ([1]; PDA, N = 27): 7 (25.9) n (%)
ORR, % (95% CI) ([1]; confirmed, PDA, N = 27): 3.7 (0.1–19.0) %
ir-ORR, % (95% CI) ([1]; confirmed, PDA, N = 27): 3.7 (0.1–19.0) %
Change in mean CTX or NTX (CSF-1R): no significant changes
Median OS [2]: NR (95% CI, 5.3–NR)
Median PFS [2]: 2.1 (95% CI, 1.2–4.1) months
Median irPFS per irRC [2]: 2.5 (95% CI, 1.2–NR) months
Best overall response: CR ([2]; N = 11): 0 (0.0) n (%)
Best overall response: NE ([2]; N = 11): 2 (18.2) n (%)
Best overall response: PD ([2]; N = 11): 5 (45.5%) n (%) and 5 (45.5) n (%)
Best overall response: PR ([2]; N = 11): 0 (0.0) n (%)
Best overall response: SD ([2]; N = 11): 4 (36.4%) n (%) and 4 (36.4) n (%)
Immune-related best overall response: CR ([2]; N = 11): 0 (0.0) n (%)
Immune-related best overall response: NE ([2]; N = 11): 5 (45.5) n (%)
Immune-related best overall response: PD ([2]; N = 11): 0 (0.0) n (%)
Immune-related best overall response: PR ([2]; N = 11): 0 (0.0) n (%)
Immune-related best overall response: SD ([2]; N = 11): 6 (54.5) n (%)
ORR, % (95% CI) ([2]; confirmed, N = 11): 0.0 (0.0–28.5) %
ir-ORR, % (95% CI) ([2]; confirmed, N = 11): 0.0 (0.0–28.5) %
Median OS [3]: 12.4 (95% CI, 3.6–NR) months
Median PFS [3]: 1.6 (95% CI, 1.3–4.4) months
Median irPFS per irRC [3]: 1.5 (95% CI, 1.3–4.3) months
Best overall response: CR ([3]; N = 19): 0 (0.0) n (%)
Best overall response: NE ([3]; N = 19): 2 (10.5) n (%)
Best overall response: PD ([3]; N = 19): 9 (47.4%) n (%) and 9 (47.4) n (%)
Best overall response: PR ([3]; N = 19): 0 (0.0) n (%)
Best overall response: SD ([3]; N = 19): 8 (42.1%) n (%) and 8 (42.1) n (%)
Immune-related best overall response: CR ([3]; N = 19): 0 (0.0) n (%)
Immune-related best overall response: NE ([3]; N = 19): 11 (57.9) n (%)
Immune-related best overall response: PD ([3]; N = 19): 1 (5.3) n (%)
Immune-related best overall response: PR ([3]; N = 19): 0 (0.0) n (%)
Immune-related best overall response: SD ([3]; N = 19): 7 (36.8) n (%)
ORR, % (95% CI) ([3]; confirmed, N = 19): 0.0 (0.0–17.6) %
ir-ORR, % (95% CI) ([3]; confirmed, N = 19): 0.0 (0.0–17.6) %
RAUC (accumulation ratio), geometric mean (geometric %CV) ([4]; Cycle 2 day 1, ARRY-382 200 mg, n = 3): 3.03 (47.9)
Ctrough, geometric mean (geometric %CV) [4, 5]: 576 (59.5) ng/mL
RCmax (accumulation ratio), geometric mean (geometric %CV) [4, 5]: 2.53 (48.2)
RAUC (accumulation ratio), geometric mean (geometric %CV) ([4]; Cycle 2 day 1, ARRY-382 300 mg, n = 2): 1.92 (NC)
Ctrough, geometric mean (geometric %CV) [4, 6]: 667 (27.7) ng/mL
RCmax (accumulation ratio), geometric mean (geometric %CV) [4, 6]: 2.51 (95.7)
RAUC (accumulation ratio), geometric mean (geometric %CV) ([4]; Cycle 2 day 1, ARRY-382 400 mg, n = 2): 3.52 (NC)
Ctrough, geometric mean (geometric %CV) [4, 7]: 627 (126) ng/mL
RCmax (accumulation ratio), geometric mean (geometric %CV) [4, 7]: 2.28 (54.2)
AUC ([4]; 200 mg): 22800 ng·h/mL
AUC(0-t) [4, 8]: 3720 ng·h/mL
AUC(0-t) [4, 9]: 22800 ng·h/mL
Cmax [4, 8]: 773 ng/mL
Cmax [4, 9]: 1560 ng/mL
Tmax [4, 8]: 2 h
Tmax [4, 9]: 2 h
AUC ([4]; 300 mg): 30600 ng·h/mL
AUC(0-t) [4, 10]: 4890 ng·h/mL
AUC(0-t) [4, 11]: 30600 ng·h/mL
Cmax [4, 10]: 995 ng/mL
Cmax [4, 11]: 2260 ng/mL
Tmax [4, 10]: 4.01 h
Tmax [4, 11]: 4.18 h
AUC ([4]; 400 mg): 30800 ng·h/mL
AUC(0-t) [4, 12]: 6790 ng·h/mL
AUC(0-t) [4, 13]: 30800 ng·h/mL
Cmax [4, 12]: 1330 ng/mL
Cmax [4, 13]: 2560 ng/mL
Tmax [4, 12]: 4.07 h
Tmax [4, 13]: 1.98 h
